The EternaBench riboswitch data

System: MS2 coat protein
Experiment: apparent Kd, MS2 coat protein; higher = weaker binding; RNA-MaP array; FMN 200 µM where present
Summary of the method: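 Designs on Illumina sequencing-chip clusters, transcribed by stalled E. coli RNA polymerase, were exposed to SNAP-549-labelled MS2 coat protein in doubling steps from 0.7 or 1.5 nM up to 3 µM, without and then with constant ligand. The buffer held 100 mM Tris-HCl pH 7.5, 80 mM KCl, 4 mM MgCl2, BSA, DTT, yeast tRNA and Tween-20. Apparent Kd values are medians of filtered per-cluster binding-curve fits to green signal normalised to red-channel RNA signal and control-cluster median Fmax.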

[1] = designed as: OFF switch for flavin mononucleotide, no ligand
[2] = ligand present: flavin mononucleotide, designed as: OFF switch for flavin mononucleotide
[3] = designed as: ON switch for flavin mononucleotide, no ligand
[4] = ligand present: flavin mononucleotide, designed as: ON switch for flavin mononucleotide

| Sequence | apparent Kd [1] [nM] | apparent Kd [2] [nM] | apparent Kd [3] [nM] | apparent Kd [4] [nM] |
| --- | --- | --- | --- | --- |
| CAGCAAUGUAAGAAGGUAUUUAUUAUUAUAUUAUAAGGAUAUUACAUGAGGAUCACCCAUGUAUGAACCAAUAGCUGAAUUAUA | 6.1 | 5.88 |  |  |
| UAAUAAUUAUGAGGAUAUAUACAACAUGAGGAUCACCCAUGUACCCAUGUAGUAGAAGGCAUAUUUUUAUUUAAUAAUAUAAUU |  |  | 79.4 | 33.9 |
| AUUUAUGGCCAGAAGGACAUGAGGAUCACCCAUGUAGGAUAUGGACGAUUUUGCUCGGUGGUUCGUUUAGGAAGCACCGGUGGU |  |  | 9.59 | 7.02 |
| CAGUGCUGUUGAGAGGAUAUGCGGCGACGGACAUGAGGAUCACCCAUGUUAGCGACAGCGUUGCGGCAGAAGGCUCUGCCCGCUA |  |  | 52.3 | 23.1 |
| ACAUGAGGAUCACCCAUGUUCACAUAGGAUAUUGAUUUUAUUGGUUUUAGAAUAGUAAUUAACCUCAAGAAGGAUGCCAGUUGU |  |  | 11.1 | 9.31 |
| AGGAUUAAAGGGAAUAACAUGAGGAUCACCCAUGUAUGGGAGAGAAGGCAUAUCGGAGGACGAUAUGAGGAUAUUUAAAAUUUA |  |  | 121 | 38.3 |
| UGAACUAUGUAGAAGGCCCAUAUUUAUAUAUAGGGAGGAUAUACAUGAGGAUCACCCAUGUAUAGAGCAAGAGGACUUGUCAGU | 6.34 | 7.07 |  |  |
| GCGUGACAUGAGGAUCACCCAUGUGAGGAUAUCUGGACACUCUUUAUUUUAGAUGUCCAGAGAAGGCACAUGCU | 238 | 126 |  |  |
| GGAUAGGACAGAGGAUAUACGUGCUAGAGACACUAGCAAAAUUUCCUCACAUGAGGAUCACCCAUGUAGAAGGCUGUCCUAUCG | 15.4 | 405 |  |  |
| ACUGACAUGAGGAUCACCCAUGUCUUGAAUAGGUCAAAUUCACAGGAUAUGCGCUCGGCCAAGGCGCAGAAGGGUGAUGCAAUG |  |  | 57.9 | 11.1 |
| AUGUUGCGAGGAUAUAUUUAAUGGAUGAUAUUUAUUAGGGAACAUGAGGAUCACCCAUGUAGAAGGUGCAUAAC | 63.7 | 87 |  |  |
| AAAAAACAUGAGGAUCACCCAUGUAAUAAAACGUCAGGAUAUUGAUUUUAUUAUUUAUUACAAGAAGGGACAAAAA |  |  | 133 | 57.6 |
| GGGCCGAAAGGCCCGCGGGCCCGGGAGGAUAUACAUGAGGAUCACCCAUGUCCGGCGAAAGCCGGGUAGAAGGCCCGGGCCCGC | 5.38 | 7.03 |  |  |
| AAAAUACAUGAGGAUCACCCAUGUUAGGAUAUCCAAGGCCUGACCCUCAAGGUCAGGCGGAGAAGGGAUGUGGU | 50.4 | 51.3 |  |  |
| GGGUACAUCGGAGGAUAUCAUGUAAAUACAUGAGGAUCACCCAUGUCUAUGGAGACAUCGGAGAUUGAGAAGGCCGAUGUACCG |  |  | 14.4 | 150 |
| AGCUAGUCAGGAUAUACGAACAUGUCAAAAGACGUGAAAGGACAUGAGGAUCACCCAUGUAGAAGGGACUAGCA | 21.4 | 46.9 |  |  |
| AGUGGGUGUGAUAAAUAGUGGAAGUAGGAUAUGGGCUUACAUGAGGAUCACCCAUGUAUACAGCGCCAGAAGGACUGGACUGUA |  |  | 75.3 | 34.6 |
| GAAGCACGCAUUAACAUGAGGAUCACCCAUGUCAAAAGACGUGAGGAUAUGGAUCUGAAGAAGAUCCAGAAGGCACUGUGCUAA |  |  | 7.39 | 5.59 |
| GUAGCAAUCGGAGGAUAUUCAUGAAACAUGAGGAUCACCCAUGUUAAUUUGGGAGAAGGCCGAUUGCUACAAGAGCGAAAGCUC |  |  | 8.14 | 5.35 |
| UUGGACGUCGUAGGAUAUGUAGGAUAGUCCUACAUGAGGAUCACCCAUGUUGACAUGGAAGAAGGACAGAAGGACGAUGUCCAU |  |  | 553 | 35.4 |
| UGUCGGAGCAGAGGAUAUUACAUGAGGAUCACCCAUGUAUGAACCAAUAGCUGGAAACAGCAAGGUAAGAAGGCUGCUCCGACA | 5.24 | 9.98 |  |  |
| GUUAUGUCAGGAUAUGCUUAUGGUGGGUGCUCAGACAUGAUGCAGAAGGGACAUGAGGAUCACCCAUGUACUGU | 593 | 435 |  |  |
| AAGGAUAGAGGAUAUACGUAGAUACAGAUUCAUGUAGAACUACAUGAGGAUCACCCAUGUAGAAGGCUAUCCUA | 28.8 | 299 |  |  |
| AUAAAUCAUGUAGGAUAUGCGUGGCGAAGCUAUGCAGAAGGACAUGAGGAUCACCCAUGUCUUUCUGUCUGCGUACAGACAGGA | 23.9 | 115 |  |  |
| AUACUCAUGUAAGGAUAUGCAGCCGUUUCGGCUGCAGAAGGUACUAAAAUACAUGAGGAUCACCCAUGUCUCUCGCAUUGCGAG |  |  | 753 | 117 |
| GAAUAAUUGAUCCAAUAUAACAACAUGAGGAUCACCCAUGUGCAGGAUAUCGUGUGUGUUAUAUACGAGAAGGGCAAGAACUGU | 729 | 594 |  |  |
| GUCUUAUUACAGAAGGUGUUUUACAUGAGGAUCACCCAUGUUUUAUUGUUUAAAUUUGAUAUUUACAAGGAUAUGUACUAAUCU |  |  | 25.1 | 21 |
| AAUUGACACGUAGGAUAUCGAUCUAAAUUAACUCGAGAAGGACGCACAUGAGGAUCACCCAUGUUUAAUGGAGUAGACAUGUUG | 314 | 508 |  |  |

| Sequence | apparent Kd [1] [nM] | apparent Kd [2] [nM] | apparent Kd [3] [nM] | apparent Kd [4] [nM] |
| --- | --- | --- | --- | --- |
| ACAUGCCUGUCGAUGCUCGACAUGAGGAUCACCCAUGUACAGCAGGAUAUGCAGAACUAACUCGUGCAGAAGGGCUGUACCUAA | 90.8 | 226 |  |  |
| CAUGCGGGCGGGUUUUUGAUACAUGAGGAUCACCCAUGUCUUGAGGAUAUCUUUGCAACACGCCAAGAGAAGGCAAGGCGUUUC | 33.6 | 107 |  |  |
| GGUGGACAUGAGGAUCACCCAUGUGAGGAUAUCGGCCGGUUCGUGGUGGCUGGCUUCUCGAGAAGGCGCAUAGU | 55.8 | 65.7 |  |  |
| UUGGACGUCGUAGGAUAUGUAGGAUACUCCUACAUGAGGAUCACCCAUGUUGACAUGGAGGAAGGACAGAAGGACGGUGUCCAU |  |  | 25.8 | 6.46 |
| AUCCGGGCCCAGAAGGUGCCAGCGAGAGCUGCACAUGAGGAUCACCCAUGUUGUCGGUGACGACGCAAGGAUAUGGGCCCGGAU |  |  | 24.4 | 6.89 |
| CCUCUACAUGAGGAUCACCCAUGUGAGGAUAUGCGAGGCGCACUCGAUGAGCGCGCCGGUAGAAGGCAUGUGGU | 24 | 55 |  |  |
| GCCCGUGCGGAGGAUAUUGAUAUCCCAGUCUAUCAAGAAGGCUGCACAUGAGGAUCACCCAUGUGACCUGUGCU | 18.8 | 51.7 |  |  |
| AGAUGGUAUAUAGGAUAUCAUGUGCAAACAUGAGGAUCACCCAUGUAGAGACGUCAGUUUAAUAAUGAGAAGGAUAUACCAUCU |  |  | 31.9 | 14.4 |
| AGCAAGUAUACAUGAGGAUCACCCAUGUUUUUUAGGGUUUUCAGAAGGUACAUUUUGAGAUAGAGUAAGGAUAUGAAAUAUGCG |  |  | 101 | 45.7 |
| UAGUGGCAAGGAUAUACAGAGGAGAGGAUUGCAAGAGGUGGACAUGAGGAUCACCCAUGUAGAAGGUGCAGAGA | 239 | 281 |  |  |
| CCUUAGUCAGGAUAUACAUGAGGAUCACCCAUGUAAAAUUUUAAUUUAAUUUUAAGGUGUAGAAGGGACCACCC | 26.3 | 22.6 |  |  |
| GUGUACGGAGGAUAUAUAUGGGCAGCAUACGCUGCAGCUUCACAUGAGGAUCACCCAUGUAGAAGGCUGUGCAC | 22.4 | 129 |  |  |
| CUUUUUUGAGGAUAUUAGUAGUAAAUAAAUAAAAUUACUACUGAGAAGGCACAUGAGGAUCACCCAUGUUCCUC | 16.3 | 26.9 |  |  |
| UGGAUCAUCGGAGGAUAUCAUGUAUAUACAUGAGGAUCACCCAUGUCGAUGGAGACAUCGGAGAUUGAGAAGGCCGAUGAUCCU |  |  | 910 | 30.5 |
| UGGCGUUGAGGAUAUACAUUGAAUAAGAUUCAUGUAAAACUACAUGAGGAUCACCCAUGUAGAAGGCAAUGCCU | 16.9 | 27.7 |  |  |
| AAAACGAAAGUCGAACGAUGUAGCAGAAGGACAUGAGGAUCACCCAUGUCAGCUGUAACAGCCAUGUAGGAUAUGCUACAUUUU | 5.47 | 6.35 |  |  |
| CAGCAAAGGUAGAAGGCAGUACUGAUACAGUACUGAGGAUAUACAUGAGGAUCACCCAUGUAAAAAAGCUGGAAAUAAAUAAAA | 7.39 | 10 |  |  |
| GUCGAGUGAGGAUAUGGUGAGUAGUGCCUGAGCGCUGCUCACCAGAAGGCACAUGAGGAUCACCCAUGUAUGAC | 18.2 | 23.9 |  |  |
| CCCAAACUUGGGUUUGGUGGUUCAUAGGAUAUGCUUGUACAUGAGGAUCACCCAUGUACUAUUGUGCAGAAGGGUGCAUGGCAA |  |  | 36.7 | 26.5 |
| CGCAUCUCUACAAUUCCUUCACAUGAGGAUCACCCAUGUAGGGAGGAUAUGCAAGCUUAUUGGCGGCAGAAGGCCCUGCAAUGG | 142 | 127 |  |  |
| UGUGCGUUGAUCUUCGAUCGGUGUACAUGAGGAUCACCCAUGUAGGAUAUUCUAAGACGCAGAUAGGAGAAGGACAUUGGUUUU | 22.9 | 64.1 |  |  |
| AAAUAGGUAGGAUAUACAUGGAUAUACAUUCAUGUGGACCUACAUGAGGAUCACCCAUGUAGAAGGACCUAGUA | 40.2 | 43.7 |  |  |
| UCUGUUCAAGGAUAUGCGUAAUGUGUUACGGCACGAGGUCUACAUGAGGAUCACCCAUGUAGAAGGUGAUCAGA | 21.5 | 22.2 |  |  |
| AAGGAUAGAGGAUAUACAUAGAUACAGAUUCAUGUAAUCCUACAUGAGGAUCACCCAUGUAGAAGGCUAUCCUA | 15.8 | 58.3 |  |  |
| UCCUACAUGGGAGGAUAUGGGAUGAUAACAUGAGGAUCACCCAUGUUAAAGAUGCCGAGAGGCAACUAGAAGGCCCAUGUAGGU |  |  | 434 | 70.3 |
| CAGUACUGAGGAUAUACAUGAGGAUCACCCAUGUAUCCUAGCUAGGAAACUAGCAAAUGUAGAAGGCAGUACUG | 62.5 | 458 |  |  |
| GGAGCACACAUUAACAUGAGGAUCACCCAUGUCAAAGGACAUGAGGAUAUGGAUCCGAAAAGGAUCCAGAAGGCAUGGUGCUCC |  |  | 173 | 11.1 |
